Series [1] in a line: Selectivity index, ratio of IC50 for rat L6 cells to IC50 for axenic amastigotes of Leishmania donovani MHOM/SD/62/1S-CL2D. In kind it is toxicity, cell-based. Conditions: read-out: Ratio IC50. A digest of the protocol: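 Ratio of L6 IC50 to L. donovani IC50. L6: 4000 cells in RPMI 1640 with 10% FBS, 70 h at 37 °C, then Alamar blue 2–3 h, fluorescence 536/588 nm. Leishmania: 6×10^4 axenic amastigotes per well, 2-fold dilutions, 72 h at 37 °C in 5% CO2, tetrazolium CellTiter read at 490 nm. IC50 from a four-parameter dose–response fit.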

Series [2] relates to Trypanosoma brucei rhodesiense. Put plainly: Antitrypanosomal activity against bloodstream Trypanosoma brucei rhodesiense STIB900 after 70 hrs by alamar blue assay. The series is classed as functional, organism-based. The following applies: STIB900, 70 h. A digest of the protocol: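 Bloodstream forms, 2000 per well, in supplemented MEM with Earle's salts (0.2 mM 2-mercaptoethanol, 1 mM pyruvate, 0.5 mM hypoxanthine, 15% heat-inactivated horse serum). Serial dilutions, 70 h at 37 °C, 5% CO2. IC50 from sigmoidal curves; two independent runs in duplicate. DMSO ≤1%.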
(Alamar Blue is a resazurin reagent that responds to reducing activity.)

Series [3] in a line: Selectivity index, ratio of IC50 for rat L6 cells to IC50 for bloodstream Trypanosoma brucei rhodesiense STIB900. The series is classed as toxicity, cell-based. The following applies: read-out: Ratio IC50.
Series [4] has as its system Plasmodium falciparum. The series is described as follows: Antiplasmodial activity after 48 hrs against chloroquine-resistant Plasmodium falciparum K1 infected human erythrocytes by [3H]hypoxanthine uptake. In kind it is functional, organism-based.
The subject of series [5] is Leishmania donovani. The series is described as follows: Ratio of compound IC50 to pentamidine IC50 for Leishmania donovani MHOM/SD/62/1S-CL2D. The series is classed as functional.
In series [6] the test system is Leishmania donovani. The series is described as follows: Antileishmanial activity against axenic amastigotes of Leishmania donovani MHOM/SD/62/1S-CL2D after 72 hrs. In kind it is functional, organism-based. A digest of the protocol: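 Axenic amastigotes (adapted from promastigotes), 6×10^4 per well, amastigote medium, 37 °C. 2-fold compound dilutions; 72 h at 37 °C, humidified 5% CO2. Growth read by tetrazolium CellTiter absorbance at 490 nm several hours after reagent addition. IC50 from four-parameter dose–response fit. DMSO ≤1%.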

In series [7] the test system is Trypanosoma brucei rhodesiense. The series is described as follows: Ratio compound IC50 to pentamidine IC50 for Trypanosoma brucei rhodesiense STIB900. The series is classed as functional.
Series [8] concerns L6. Put plainly: Cytotoxicity against rat L6 cells after 70 hrs by alamar blue assay. In kind it is cell-based. The following applies: L6, 70 h.
Series [9] relates to Trypanosoma brucei rhodesiense. The series is described as follows: Antitrypanosomal activity against bloodstream Trypanosoma brucei rhodesiense STIB900 infected in NMRI mouse assessed as survival rate at 5 mg/kg, ip administered 4 consecutive days from day 3 to 6 postinfection. In kind it is functional. Conditions: route intraperitoneal. A digest of the protocol:
(§1)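 Female NMRI mice infected ip with 2×10^4 STIB900 bloodstream forms. Groups of four treated on days 3–6 postinfection. Compounds in DMSO diluted with water to a final 10% DMSO. Untreated infected controls. Tail blood checked for parasitemia to day 60. Surviving aparasitemic mice at day 60 scored cured; mean survival time in days from recorded deaths.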

The nature of series [10]: Selectivity index, ratio of IC50 for rat L6 cells to IC50 for chloroquine-resistant Plasmodium falciparum K1. The series is classed as toxicity, cell-based. Conditions: read-out: Ratio IC50. The gist of the method:
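Ratio of L6 IC50 to P. falciparum K1 IC50. L6: 4000 cells, 70 h at 37 °C, Alamar blue fluorescence. Parasites: infected human erythrocytes (1.25% hematocrit, 0.3% parasitemia) in low-O2 gas for 48 h, then [3H]-hypoxanthine for 24 h, uptake counted. Sigmoidal IC50s, two independent runs in duplicate.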

Series [11] deals with Trypanosoma brucei rhodesiense. Put plainly: Antitrypanosomal activity against bloodstream Trypanosoma brucei rhodesiense STIB900 infected in NMRI mouse assessed as survival rate at 2 mg/kg, ip administered 4 consecutive days from day 3 to 6 postinfection. In kind it is functional. Conditions: route intraperitoneal. The gist of the method:
as §1

For series [12], the system named is Trypanosoma brucei rhodesiense. Put plainly: Antitrypanosomal activity against bloodstream Trypanosoma brucei rhodesiense STIB900 infected in NMRI mouse assessed as parasite free mouse survival at 2 mg/kg, ip administered for 4 consecutive days from day 3 to 6 postinfection measured up to 60 days. The series is classed as functional, organism-based. Details: dose 2 mg/kg. The gist of the method: as §1

For series [13], the system named is Trypanosoma brucei rhodesiense. The series is described as follows: Antitrypanosomal activity against bloodstream Trypanosoma brucei rhodesiense STIB900 infected in NMRI mouse assessed as survival rate at 1 mg/kg, ip administered 4 consecutive days from day 3 to 6 postinfection. In kind it is functional. The following applies: route intraperitoneal. A digest of the protocol: as §1

Each structure is given as a SMILES string. Calls of active or inactive are those of the source. The rule behind the calls is not given here. Where only a bound is given, the exact number is not on record here.

On to `N=C(N)c1ccc(OCCCCCOc2ccc(C(=N)N)nc2)cn1`, for which the selectivity ratio in series [1] came out at 11; in series [3], 4900; in series [10], 544. The IC50 – broadly, the concentration at which inhibition is half-maximal – in [2] was 1 nM; in series [4], 9 nM; in [6], 470 nM; in series [8], 4900 nM. In addition, the “Ratio IC50” value in series [5] is reported as 4; in series [7] it was 3. For the same compound, the Survival in series [9] is >36 days.

On to `Nc1nc(N)nc(Nc2ccc([As]3SCC(CO)S3)cc2)n1` (stereo not drawn) [MELARSOPROL], for which the Survival was >60 days in series [11] and >51.5 days in [13]. Besides, the outcome in series [12] was Active.

Source of the values: ChEMBL document CHEMBL1158484 (J Med Chem, 2009).
